# High-throughput results from PubChem BioAssay.
# T cruzi inh – T. cruzi replication inhibition | T. cruzi beta-gal in NIH3T3, luminescence, 90 h | AID 1885 | 1.4% of 300,000 active | inhibition, % (no concentration beside the values);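 active means mean inhibition across valid replicates above about 55%, limit read from the data; inconclusive means mean below that limit but half or more replicates reach it; inactive means mean below it, under half of replicates reach it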;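 further: signal also drops with host cell toxicity which is not excluded here; higher percent means less beta-gal luminescence so fewer parasites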
#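 Read-out: Parasite load inhibition, % | Test system: Mouse NIH/3T3 fibroblasts infected with β-gal-expressing T. cruzi Tulahuen C4 | Amount: 5,000 cells/well | Medium: DMEM, 2% fetal bovine serum | Signal: GalScreen β-gal luminescence, detergent lysis, 60 min | Timing: 3 h attach, ≥90 h co-culture | Also added: Tulahuen C4 trypomastigotes, 5000/well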
# CSC inhib – blocks cancer stem cells | 1.1% of 300,000 active | cancer stem cell-like cells viability, luminescence | inhibition, % at 7.5 µM; in the data active means inhibition above about 75%; inconclusive means no clear call, values can overlap the other calls; tested in HMLE shEcad cells
# Lmaj promast – Leishmania major promastigote growth inhibition | AID 1063 | 9% of 200,000 active | Leishmania major promastigotes, resazurin fluorescence viability | inhibition, % at 10 µM; in the data active means inhibition above about 50%;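 further: promastigotes grown with compound for 44 hours at 28 °C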
# Beta cell apopt – blocks beta cell apoptosis; AID 435005; protection from apoptosis, % (no concentration beside the values); 0.8% of 300,000 active; INS-1E cytokine-induced death, ATP luminescence, 48 h; percent of positive-control rescue, neutral wells zero;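 active means Every replicate reaches about 75%, or at least half do and their mean reaches it too, limit read from the data; inconclusive means At least half of replicates reach the limit but their mean does not; inactive means Under half of replicates reach the limit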;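 further: higher means more ATP so stronger rescue from cytokine killing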
# SKKanGAS inh – SKKanGAS growth inhibition | S. pyogenes SKKanGAS, kanamycin growth, BacTiter-Glo, 6 h | inhibition, % at 7.5 µM | 1.3% of 300,000 active;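 active means mean replicate score, as percent of positive control median, at least 50; inconclusive means mean below 50 but one replicate at or above 50; inactive means mean and every replicate below 50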;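 further: strain carries kanamycin resistance gene driven by streptokinase promoter and grows in 40 µg/ml kanamycin; loss of luminescence reflects streptokinase promoter inhibition or plain growth inhibition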
# Mdm2 MdmX PPI – inhibitors of human Mdm2/MdmX interaction; O15151+Q00987; SaOS-2 split-luciferase Mdm2/MdmX complementation, luminescence; inhibition, % at 8 µM; 3% of 330,000 active;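 active means inhibition of at least 50% at 8 µM in the primary screen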
# Target sequence (O15151 whole entry, looked up): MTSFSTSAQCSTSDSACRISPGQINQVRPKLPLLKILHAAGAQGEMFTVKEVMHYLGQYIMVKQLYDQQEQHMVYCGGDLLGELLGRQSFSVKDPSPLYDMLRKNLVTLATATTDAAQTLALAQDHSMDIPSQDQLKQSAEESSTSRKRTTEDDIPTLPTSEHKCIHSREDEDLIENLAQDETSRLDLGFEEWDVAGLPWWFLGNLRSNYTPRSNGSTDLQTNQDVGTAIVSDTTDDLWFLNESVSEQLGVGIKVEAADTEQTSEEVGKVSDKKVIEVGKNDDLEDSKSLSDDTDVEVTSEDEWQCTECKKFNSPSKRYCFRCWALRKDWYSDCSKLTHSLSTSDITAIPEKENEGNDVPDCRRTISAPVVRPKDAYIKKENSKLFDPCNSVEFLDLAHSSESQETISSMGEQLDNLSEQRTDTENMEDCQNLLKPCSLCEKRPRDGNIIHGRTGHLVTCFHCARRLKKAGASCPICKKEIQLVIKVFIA
# Target sequence (Q00987 whole entry, looked up): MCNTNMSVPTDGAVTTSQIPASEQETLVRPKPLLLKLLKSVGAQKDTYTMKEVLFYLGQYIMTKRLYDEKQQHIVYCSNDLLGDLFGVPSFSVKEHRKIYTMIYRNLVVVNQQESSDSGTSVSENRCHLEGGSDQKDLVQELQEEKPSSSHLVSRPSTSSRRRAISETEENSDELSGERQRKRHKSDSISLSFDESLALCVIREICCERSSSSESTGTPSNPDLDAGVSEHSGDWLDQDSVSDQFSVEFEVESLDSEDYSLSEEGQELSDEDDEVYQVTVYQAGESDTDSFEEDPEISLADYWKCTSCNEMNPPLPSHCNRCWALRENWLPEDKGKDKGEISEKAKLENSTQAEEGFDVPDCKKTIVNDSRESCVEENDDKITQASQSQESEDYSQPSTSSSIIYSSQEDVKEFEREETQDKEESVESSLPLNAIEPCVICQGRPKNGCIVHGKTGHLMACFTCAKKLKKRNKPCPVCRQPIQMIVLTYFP
# A number is an active result; . = inactive; ? = inconclusive; / = no result given. An excerpt weighted towards active compounds, which were near 9.4% of everything screened.
SMILES,T cruzi inh,CSC inhib,Lmaj promast,Beta cell apopt,SKKanGAS inh,Mdm2 MdmX PPI
O=C(CN1CCCC1)N/N=C/c1ccc(-c2cccc(Cl)c2)o1,.,.,100,.,.,.
Cc1nnc2n(-c3ccccc3)c(=O)c3c4c(sc3n12)COC(C(C)C)C4 (stereo unspecified),.,.,.,.,.,.
Fc1cccc(Cc2noc(CN3CCN(C4CCc5ccccc5C4)CC3)n2)c1 (stereo unspecified),.,.,89.5,.,.,.
c1ccc2c(N3CCCCC3)nc(N3CCOCC3)nc2c1,.,.,.,.,.,.
CN(C)c1ccc(/C=C(\NC(=O)c2ccccc2)C(=O)NCCN2CCOCC2)cc1,.,/,/,.,.,.
CC(=O)/C=C/c1ccccc1O,.,.,.,.,.,.
CC(=O)c1cccc(CN2CCN(CCc3ccccc3)C(CCO)C2)c1 (stereo unspecified),.,.,67.6,.,.,.
CN(C)c1ccc(-c2noc(C3CCN(S(=O)(=O)c4cccc(Cl)c4)CC3)n2)cc1,/,.,.,/,.,.
Cc1cccc(NC(=S)NC2CC3CCCC(C2)N3Cc2cccs2)c1C (stereo unspecified),.,.,85,.,.,.
COc1cccc2cc(-c3nc4ccccc4o3)c(=O)oc12,.,.,58.4,.,.,.
CCN1C(=O)C(CC(=O)Nc2c(C)cccc2C)Nc2cc(S(=O)(=O)N(C)C)ccc21 (stereo unspecified),.,.,.,.,.,.
C[C@@H]1CN(c2c(F)c(F)c3c(=O)c(C(=O)O)cn(C4CC4)c3c2F)C[C@H](C)N1,.,/,/,/,65,.
Cc1c(CCOC(=O)c2cc([N+](=O)[O-])cc([N+](=O)[O-])c2)sc[n+]1CC(=O)c1ccccc1,69,.,.,.,.,.
O=C(c1ccccc1)N1CCN(C2c3cccc4cccc(c34)C2NS(=O)(=O)c2ccccc2)CC1 (stereo unspecified),.,.,98.7,/,.,.
CC1CCN(CCCOc2ccc(OCc3ccccc3)cc2)CC1,.,.,100,.,.,.
CCn1c2ccccc2c2cc(NS(=O)(=O)c3ccc(C)cc3)ccc21,.,84,.,.,.,.
OC(COCC(F)(F)C(F)(F)C(F)(F)C(F)F)Cn1c2ccccc2c2ccccc21 (stereo unspecified),59,103,86,.,.,.
Cc1ccc(NC(=O)C2CC(=O)Nc3nncn32)cc1 (stereo unspecified),.,.,.,.,/,.
CCc1nnc(NC(=O)c2ccc(S(=O)(=O)N(C)c3ccccc3)cc2)o1,.,.,83,.,52,.
COc1ccc(-c2csc(NC(=O)c3ccco3)n2)cc1,.,.,.,.,.,.
CCN1CCN(C(=O)c2cc(COc3ccc(C(C)=O)cc3OC)on2)CC1,.,.,/,.,.,.
CCc1noc(C)c1C(=O)N1CCN(S(=O)(=O)c2c(C)cc(C)cc2C)CC1,/,/,/,.,/,.
COc1ccc(CNN2CCCCC2C(=O)Nc2ccc(OC)c(OCC(C)C)c2)cc1OC (stereo unspecified),57,.,/,.,.,.
CSc1nc(SCC(=O)NC(c2ccccc2)c2ccccc2)c2c3c(sc2n1)CN(C)CC3,64,.,71,.,.,.
COc1ccccc1CN1CC(C(=O)NCc2ccc(SC)cc2)CCC1=O (stereo unspecified),.,/,/,/,.,.
SMILES,T cruzi inh,CSC inhib,Lmaj promast,Beta cell apopt,SKKanGAS inh,Mdm2 MdmX PPI
Cc1ccc(SCC(=O)c2ccc(CC(=O)O)s2)cc1,.,.,/,.,.,.
Cc1cccc(N(C)Cc2nnc(-c3cccc(Br)c3)o2)c1,.,.,/,.,.,.
O=C(CC(=O)c1ccccc1O)c1cccc(F)c1,.,.,97.8,.,.,.
CC(C)CC(NS(=O)(=O)c1ccccc1)C(=O)O (stereo unspecified),.,.,.,.,.,.
O=C(NC1CCCc2c1cnn2-c1ccccc1F)c1ccccc1N1CCOCC1 (stereo unspecified),.,.,/,.,.,.
Cc1nn(-c2ccccc2)c(Cl)c1/C=N/Nc1ccc(S(=O)(=O)Nc2ccccc2C(=O)O)cc1[N+](=O)[O-],.,96,.,.,119,.
Cc1ccc(Cn2c(C3CCCN3c3nc(-c4cc(Cl)c(N)c(Cl)c4)cs3)nc3cc(Cl)c(Cl)cc32)cc1 (stereo unspecified),.,.,/,.,.,.
